We go through three molecules from ChEMBL document CHEMBL1136985, “New pyridinone derivatives as potent HIV-1 nonnucleoside reverse transcriptase inhibitors” (J Med Chem, 2009).

Each structure is given as a SMILES string.

In data set [1] the test system is Human immunodeficiency virus 1. The experiment in a line: Antiviral activity against HIV1 NL4-3 with Y181C mutant in human TZM-b1 cells assessed as beta-galactosidase activity after 48 hrs by single round replication assay. It counts as functional, organism-based. The conditions noted are these: Human immunodeficiency virus 1, NL4-3, TZM-b1, 48 h. The method, boiled down: (§1)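 TZM-bl cells (DMEM, 5% heat-inactivated FBS) plated at 5000 cells/well and grown 48 h. Medium replaced with compound at 0.00128–4 µM. After 4 h, cells infected with NL4-3-derived RT-mutant virus equal to 100 ng p24. Virus stocks came from HEK293 cells transfected with sequence-verified mutant clones. At 48 h, cells lysed in PBS/0.1% NP-40/5 mM MgCl2 and β-galactosidase read with CPRG. EC50 taken from dose-response curves.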

Data set [2] has as its system Human immunodeficiency virus 1. The experiment in a line: Antiviral activity against HIV1 NL4-3 with L100I mutant in human MT4 cells assessed as inhibition of virus-induced cytopathicity after 5 days by multiple round replication assay. It counts as functional, organism-based. The conditions noted are these: Human immunodeficiency virus 1, NL4-3, MT4, 120 h. The essentials: (§2)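 MT-4 human T-cells, cultured in RPMI 1640 with 10% heat-inactivated FBS at 37 °C, 5% CO2, infected with HIV-1 NL4-3-derived mutant strains, then exposed to a range of compound concentrations. After 5 days, viability of infected and mock-infected cells read by WST-1 tetrazolium cleavage.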
Background: Damage to the host cells serves as the signal in cytopathic effect assays.

Data set [3] can be described thus: Selectivity index, ratio of CC50 for human TZM-b1 cells to EC50 for HIV1 NL4-3. In kind it is toxicity, cell-based. To be noted: read-out: Ratio CC50/EC50. The method, boiled down:
(§3)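 Viability by WST-1 absorbance at 570 nm relative to drug-free control. Divided by EC50 from the 48 h β-galactosidase infection assay with NL4-3 in the same cell type.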

Data set [4] relates to Human immunodeficiency virus 1. In words: Antiviral activity against HIV1 NL4-3 with K103N mutant in human MT4 cells assessed as inhibition of virus-induced cytopathicity after 5 days by multiple round replication assay. It counts as functional, organism-based. The conditions noted are these: Human immunodeficiency virus 1, NL4-3, MT4, 120 h. The method, boiled down:
as §2

For data set [5], the system named is Human immunodeficiency virus 1. The experiment in a line: Antiviral activity against wild type HIV1 NL4-3 in human TZM-b1 cells assessed as beta-galactosidase activity after 48 hrs. It counts as functional, organism-based. The conditions noted are these: Human immunodeficiency virus 1, NL4-3, TZM-b1, 48 h. The method, boiled down:
(§4)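 Cells plated at 5000/well, incubated 48 h, then medium replaced with compound (0.00128 to 4 µM). Infection 4 h later with cell-free NL4-3 virus equivalent to 100 ng p24. At 48 h postinfection cells lysed in PBS with 0.1% NP-40 and 5 mM MgCl2. β-Galactosidase read with chlorophenol red β-D-galactopyranoside. EC50 taken from dose-response curves.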

For data set [6], the system named is Human immunodeficiency virus 1. The experiment in a line: Antiviral activity against HIV1 NL4-3 with L100I/V108I double mutant in human TZM-b1 cells assessed as beta-galactosidase activity after 48 hrs by single round replication assay. In kind it is functional, organism-based. The conditions noted are these: Human immunodeficiency virus 1, NL4-3, TZM-b1, 48 h. The method, boiled down:
as §1

In data set [7] the test system is Human immunodeficiency virus 1. The experiment in a line: Antiviral activity against HIV1 NL4-3 with K103N/Y181C double mutant in human TZM-b1 cells assessed as beta-galactosidase activity after 48 hrs by single round replication assay. To be noted: Human immunodeficiency virus 1, NL4-3, TZM-b1, 48 h.
The test system of data set [8] is Human immunodeficiency virus 1. The experiment in a line: Antiviral activity against HIV1 NL4-3 with double K103N/L100I mutant in human MT4 cells assessed as inhibition of virus-induced cytopathicity after 5 days by multiple round replication assay. In kind it is functional, organism-based. To be noted: Human immunodeficiency virus 1, NL4-3, MT4, 120 h. The method, boiled down: as §2

Data set [9] has as its system Human immunodeficiency virus 1. In words: Antiviral activity against HIV1 NL4-3 in human TZM-b1 cells assessed as beta-galactosidase activity after 48 hrs by single round replication assay. To be noted: Human immunodeficiency virus 1, NL4-3, TZM-b1, 48 h.
The subject of data set [10] is Human immunodeficiency virus 1. The experiment in a line: Antiviral activity against HIV1 NL4-3 with K103N mutant in human TZM-b1 cells assessed as beta-galactosidase activity after 48 hrs by single round replication assay. In kind it is functional, organism-based. To be noted: Human immunodeficiency virus 1, NL4-3, TZM-b1, 48 h. The essentials: as §1
Data set [11] relates to Human immunodeficiency virus 1. In words: Antiviral activity against HIV1 NL4-3 with Y181C mutant in human MT4 cells assessed as inhibition of virus-induced cytopathicity after 5 days by multiple round replication assay. It counts as functional, organism-based. The conditions noted are these: Human immunodeficiency virus 1, NL4-3, MT4, 120 h. The essentials: as §2
Data set [12] deals with Human immunodeficiency virus 1. The experiment in a line: Antiviral activity against HIV1 NL4-3 with K103N/V108I double mutant in human TZM-b1 cells assessed as beta-galactosidase activity after 48 hrs by single round replication assay. To be noted: Human immunodeficiency virus 1, NL4-3, TZM-b1, 48 h.
Data set [13] relates to Human immunodeficiency virus 1. In words: Antiviral activity against HIV1 NL4-3 with L100I mutant in human TZM-b1 cells assessed as beta-galactosidase activity after 48 hrs by single round replication assay. It counts as functional, organism-based. To be noted: Human immunodeficiency virus 1, NL4-3, TZM-b1, 48 h. The method, boiled down: as §1
The subject of data set [14] is Human immunodeficiency virus 1. In words: Antiviral activity against wild type HIV1 NL4-3 in human MT4 cells assessed as inhibition of virus-induced cytopathicity after 5 days by multiple round replication assay. To be noted: Human immunodeficiency virus 1, NL4-3, MT4, 120 h. In kind it is functional, organism-based. The essentials:
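MT-4 T cells in RPMI 1640 with 10% FBS were infected with NL4-3 (wild type or RT mutants) and exposed to a range of compound concentrations. After 5 days, viability of infected and mock-infected cells was read by WST-1 cleavage, giving EC50 against viral cytopathicity and CC50 together.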

In data set [15] the test system is Human immunodeficiency virus 1. The experiment in a line: Antiviral activity against HIV1 NL4-3 with K103N/L100I double mutant in human TZM-b1 cells assessed as beta-galactosidase activity after 48 hrs by single round replication assay. It counts as functional, organism-based. To be noted: Human immunodeficiency virus 1, NL4-3, TZM-b1, 48 h. The essentials: as §1

For data set [16], the system named is Human immunodeficiency virus 1. The experiment in a line: Antiviral activity against HIV1 NL4-3 with Y181C mutant in human HeLaP4 cells assessed as beta-galactosidase activity after 48 hrs by single round replication assay. In kind it is functional, organism-based. To be noted: Human immunodeficiency virus 1, NL4-3, HeLaP4, 48 h.
Data set [17] relates to Human immunodeficiency virus 1. In words: Antiviral activity against HIV1 NL4-3 with V108I mutant in human TZM-b1 cells assessed as beta-galactosidase activity after 48 hrs by single round replication assay. It counts as functional, organism-based. To be noted: Human immunodeficiency virus 1, NL4-3, TZM-b1, 48 h. The method, boiled down:
as §1

Data set [18] can be described thus: Selectivity index, ratio of CC50 for human HeLaP4 cells to EC50 for HIV1 NL4-3. To be noted: read-out: Ratio CC50/EC50. In kind it is toxicity, cell-based. The method, boiled down:
as §3

For data set [19], the system named is Human immunodeficiency virus 1. The experiment in a line: Antiviral activity against wild type HIV1 NL4-3 in human HeLaP4 cells assessed as beta-galactosidase activity after 48 hrs. In kind it is functional, organism-based. The conditions noted are these: Human immunodeficiency virus 1, NL4-3, HeLaP4, 48 h. The method, boiled down: as §4

The EC50 is the concentration giving half of the maximal effect. Take `CCc1c(C)[nH]c(=O)c(CC)c1O[C@@H]1C[C@H](C)C[C@H](C)C1`: the EC50 was 15 nM in [1]; 27 nM in [2]; 26 nM in data set [4]; less than 1 nM in data set [5]; 115 nM in data set [6]; 359 nM in [7]. For the same molecule, the EC50 in data set [8] came out at 145 nM; in data set [9], 5400 nM; in [10], 5 nM; in data set [11] it was 49 nM; in data set [12], 107 nM; in [13] it was 6 nM. The EC50 came to 2 nM in data set [14] and 81 nM in [15]. The selectivity ratio in data set [3] was greater than 67000.
`CCOC(=O)c1c(O[C@@H]2C[C@H](C)C[C@H](C)C2)c(CC)c(C)[nH]c1=O`: the EC50 in data set [16] was 2000 nM; in data set [17], 5900 nM; in data set [9], greater than 10000 nM; in data set [10], greater than 10000 nM; in data set [13], 2200 nM; in data set [19] it was 36 nM. In addition, in [18], the selectivity ratio came to 1780.
Turning to `CCc1c(C)[nH]c(=O)c(C(C)C)c1O[C@@H]1C[C@H](C)C[C@H](C)C1`, the EC50 in data set [1] is 6 nM; in data set [2], 6 nM; in [4], 7 nM; in data set [5], less than 1 nM; in data set [6], 10 nM; in [7] it was 642 nM. Moreover, the EC50 was 84 nM in data set [8]; 1100 nM in [9]; 2 nM in [10]; 19 nM in data set [11]; 105 nM in data set [12]; 2 nM in [13]. Further, the results for the EC50 in [14] and in data set [15] were 2 nM and 44 nM, respectively. Besides, the selectivity ratio in data set [3] was greater than 82000.
